Tb MetRS inh – blocks T. brucei methionyl-tRNA synthetase activity. inhibition, % at 11.9 µM. purified T. brucei MetRS, ATP depletion, Kinase-Glo luminescence. 360,000 tested, 0.4% active. AID 624268;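 active means inhibition above a per-plate cutoff of the control wells' mean inhibition plus 3 SD, cut at about 5.5% in these data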;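 further: 0% = DMSO wells median and 100% = median of wells with control inhibitor compound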
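Dosing: 11.9 µM single point; system: parasite MetRS enzyme; technique: luminescence of leftover ATP; times: 15 min enzyme-compound preincubation, 2 h reaction, 10 min detection, 25 °C; replicates: each compound tested once; read-out basis: percent inhibition relative to median high and low control wells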
AHR act – activators of human aryl hydrocarbon receptor; P35869; AHR-responsive luciferase reporter cells, luminescence; activation, % at 5 µM; 320,000 tested, 2.5% active; in the data active means activation above about 47%;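 further: 0% = vehicle wells and 100% = reference agonist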
Target sequence (P35869 whole entry, looked up): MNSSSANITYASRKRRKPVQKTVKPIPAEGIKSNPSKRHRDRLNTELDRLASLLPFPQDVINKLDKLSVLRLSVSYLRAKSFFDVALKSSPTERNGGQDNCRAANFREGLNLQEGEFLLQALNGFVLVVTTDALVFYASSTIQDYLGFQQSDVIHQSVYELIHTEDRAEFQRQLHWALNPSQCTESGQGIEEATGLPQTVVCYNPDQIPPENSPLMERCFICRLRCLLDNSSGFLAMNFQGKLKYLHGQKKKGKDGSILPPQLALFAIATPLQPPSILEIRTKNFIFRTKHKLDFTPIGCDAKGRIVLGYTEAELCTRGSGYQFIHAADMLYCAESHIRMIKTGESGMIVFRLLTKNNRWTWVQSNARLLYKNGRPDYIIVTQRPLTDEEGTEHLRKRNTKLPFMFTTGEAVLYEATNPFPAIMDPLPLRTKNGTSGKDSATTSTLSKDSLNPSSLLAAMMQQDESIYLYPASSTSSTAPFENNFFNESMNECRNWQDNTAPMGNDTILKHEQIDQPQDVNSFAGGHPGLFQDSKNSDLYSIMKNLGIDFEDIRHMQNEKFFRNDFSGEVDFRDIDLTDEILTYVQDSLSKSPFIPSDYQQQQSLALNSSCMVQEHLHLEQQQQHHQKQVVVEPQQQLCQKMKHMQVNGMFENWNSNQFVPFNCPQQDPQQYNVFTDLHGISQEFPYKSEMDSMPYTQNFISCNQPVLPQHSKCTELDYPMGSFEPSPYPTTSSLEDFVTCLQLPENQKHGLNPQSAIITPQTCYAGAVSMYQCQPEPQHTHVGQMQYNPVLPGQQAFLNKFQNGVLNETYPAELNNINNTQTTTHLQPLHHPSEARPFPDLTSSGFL
SMARCA2 act – increases SMARCA2 function in MMTV reporter cells. MG213 cells, MMTV-luciferase reporter, dexamethasone, overnight. activation, % at 9.1 µM. 370,000 tested, 1% active. AID 652017; in the data active means activation above about 7.8%;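 further: 0% = vehicle wells and 100% = reference activator wells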
H9c2 TAG inh – reduces triacylglycerol accumulation in H9c2 cells; inhibition, % at 12.5 µM; 230,000 tested, 0.66% active; AID 651582; Nile Red lipid (TAG) fluorescence; cells loaded with 200 µM oleic acid;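 active means pattern-corrected inhibition of lipid staining of at least 50% with the nuclear-stain viability signal not falling by more than 50%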;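 further: 0% = DMSO wells and 100% = triacsin C control wells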
Efflux pump mplx – blocks antifungal efflux pumps in multiplex yeast assay | S. cerevisiae Candida pump triplex, Nile Red efflux | inhibition, % at 10 µM | 330,000 tested, 0.44% active | AID 485275;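 active means plate passing quality check with inhibition over a set limit, or well fluorescence over plate mean plus 4 SD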;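 further: Nile Red retained in pooled yeast measured as flow cytometry median fluorescence; 0% = buffer negative control and 100% = Enniatin B positive control; higher means more Nile Red kept so more efflux inhibition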
An asterisk follows results filed as active; . = no result given. Hits are enriched below; roughly 4.1% of the tested compounds scored in any of these assays.

SMILES	Tb MetRS inh	AHR act	SMARCA2 act	H9c2 TAG inh	Efflux pump mplx
Cc1ccc(-c2nc3ncccc3o2)cc1N	0.4	67.4*	7.3	6.8	0.2
CC(=O)c1ccc(OCc2cc(C(=O)NC(C)c3cnn(C)c3)no2)cc1 (centres undefined)	0.4	0.9	3.3	3.8	-0.2
O=C(c1cc(NC(=O)C23CC4CC(CC(C4)C2)C3)cc(NC(=O)C23CC4CC(CC(C4)C2)C3)c1)N1CCCCC1	.	-1.8	.	.	1.1*
CCC(CO)Nc1cccc2c1S(=O)(=O)N(Cc1cn(Cc3ccc(C(F)(F)F)cc3)nn1)Cc1ccccc1O2 (centres undefined)	.	.	5.2	.	.
C=CCc1cccc(CNc2ccc(Br)cc2)c1O	-0.4	70.6*	-2.8	-10.6	0.0
COc1ccc(C(=O)c2sc(Nc3ccc(NC(C)=O)cc3)nc2C)cc1	-0.2	1.3	-5.7	-15.5	0.2
COc1ccccc1C(=O)N/N=C/c1ccc(Cl)s1	-0.5	48.8*	3.9	.	0.2
CCCCCCC(=O)Nc1nc(C)c(-c2csc(Nc3ccc(Cl)cc3)n2)s1	0.2	62.2*	.	37.4	.
S=c1[nH]nc(-c2n[nH]c3c2CCC3)n1N=Cc1ccc(OCc2ccccc2)cc1	.	.	-1.7	.	.
CC1(c2cc([N+](=O)[O-])cc([N+](=O)[O-])c2)CC(C)(C)N(C(=O)c2ccccc2)c2ccccc21 (centres undefined)	-1.0	-2.9	2.5	91.4*	0.1
Nc1c2c(nc3sc4c(c13)CCCC4)CCCCCC2	0.0	49.4*	1.4	1.1	0.3
C/C(CC(=O)Nc1ccc(N(C)C)cc1)=N\NC(=O)c1ccccn1	-1.1	25.3	3.8	16.0	0.4
COCCNC(=O)[C@]1(C#N)CC(=O)N(C)[C@@H]1c1ccccc1	.	.	-0.9	.	.
COc1ccc(-c2csc(NC(=O)/C(N=Nc3ccccc3)=C(\C)O)n2)cc1	.	48.3*	.	.	0.3
COc1ccc(C)c2sc(NC(=O)C3CC3)nc12	0.1	73.7*	0.1	6.3	0.0
C=C1C(=O)[C@]23C[C@H]1CC[C@H]2[C@]1(C)CCC[C@@](C)(C(=O)OC)[C@H]1C[C@@H]3O	.	.	-7.3	.	.
C/C(=N\NC(=O)C1CC1c1ccccc1)c1ccc(C)s1 (centres undefined)	-0.3	75.2*	-2.4	-10.1	-0.2
CCN1C(N(C)CCc2c[nH]c3ccccc23)=N[C@@H](c2cccc(C(F)(F)F)c2)C(C(=O)OC)=C1C	0.3	19.6	.	111.8*	-0.4
COC(=O)[C@@]12CCCCC=C1N(CCc1ccc(Cl)cc1)C(=O)[C@H]2CC(=O)NCCC(C)C	.	.	-1.7	.	.
O=C(NCCCN1CCOCC1)c1ccc(Cl)s1	-1.1	2.8	-2.1	.	-0.1
CN=c1sc2ccccc2n1CC(O)c1ccccc1 (centres undefined)	0.2	63.1*	0.9	2.7	0.0
CC(=O)c1ccc2c3c(cccc13)C(=O)N(CCc1ccccc1)C2=O	-0.2	72.0*	7.1	-26.8	0.5
Fc1ccc(Br)cc1C1C=C(c2cccnc2)Nc2ncnn21 (centres undefined)	0.1	58.8*	.	0.9	0.8
O=C(NCCCn1ccnc1)c1noc2c1CCCC2	-0.6	48.2*	-1.7	.	0.0
COc1cc(OC)c2ccc(=O)oc2c1C(CCN1CCCC(C)C1)c1ccc2c(c1)OCO2 (centres undefined)	-0.3	8.1	1.0	42.3	-0.1
SMILES	Tb MetRS inh	AHR act	SMARCA2 act	H9c2 TAG inh	Efflux pump mplx
O=C(c1ccccc1)c1ncc(C(F)(F)F)cc1Cl	0.2	-1.6	1.8	.	0.2
COc1ccccc1-c1noc(-c2ccccc2C(=O)NCc2ccco2)n1	2.1	49.5*	1.0	-0.5	-0.2
Cc1ccc2nc(SCC(=O)N3CCN(C(=O)c4ccco4)CC3)[nH]c2c1	0.8	67.9*	-1.2	.	-4.3
C=CCc1cc(Cl)ccc1OCCOCCNCCOC	-0.9	2.5	-0.5	.	-0.1
Cn1c(C(C#N)/C(=N\S(=O)(=O)c2cccs2)c2ccccc2)nc2ccccc21 (centres undefined)	-0.7	79.2*	3.7	.	0.0
Cc1nc(C)c(-c2csc(Nc3cccc(O)c3)n2)s1	1.3	2.1	3.2	.	-0.3
Cc1cccc(NCc2nc3ccccc3n2C)c1	0.0	47.2*	7.4	.	0.1
Cc1ccc(NCCN(C)C)c2c(=O)c3cc(O)ccc3sc12	0.1	.	3.2	63.3*	.
Cc1ccc(NC(=O)N2CCN(C(=O)c3ccco3)CC2)cc1Cl	-0.4	-2.0	-1.7	2.1	0.0
O=C(Cc1c[nH]c2ccccc12)N1CCc2ccccc21	-0.3	74.6*	0.2	2.5	0.0
COc1cc(-c2noc(-c3ccco3)n2)cc(OC)c1OC	0.5	33.3	-1.5	6.1	0.3
Cc1c(=O)n(OCc2ccc(Cl)cc2)c2ccccc2[n+]1[O-]	0.0	59.1*	-0.9	-6.5	0.1
CN(C)c1ccc(Cn2c(=O)n(Cc3ccc(C(=O)NCC4COC4)cc3)c(=O)c3ccccc32)cc1	.	.	-1.6	.	.
CC1(C)CC(=O)C2=C(C1)NC1=C(C(=O)c3ccccc31)C2c1ccccc1 (centres undefined)	0.0	0.8	-4.5	.	0.3
Cc1ccc(Nc2nc(-c3ccncc3)cs2)cc1	0.5	.	2.2	.	.
O=C1CN(C(=O)Cn2ncc(Cl)c(Cl)c2=O)c2ccccc2N1	-0.1	.	-12.6	69.3*	.
CCCc1cc(C(=O)Nc2ccc(C(C)=O)cc2)no1	-0.2	1.4	0.7	-11.0	-0.1
Cc1ccc(C(=O)C(OC(=O)c2cnccn2)c2ccccc2)cc1 (centres undefined)	0.4	2.6	1.6	.	-0.1
Cc1ccc(C(=O)N2CCC3(CC2)Oc2ccc(F)cc2C(=O)C32CC(c3ccc(Cl)cc3)=NO2)s1 (centres undefined)	-0.5	-0.2	-0.3	25.1	0.3
Cc1c(C(C)c2ccccc2O)c2ccccc2n1C (centres undefined)	.	.	-3.7	.	.
Fc1ccc(NC(=S)Nc2cccc3cnccc23)cc1	-0.2	10.6	-3.2	-10.8	-0.2
CC[C@@H](OP(=O)(O)[C@@H](C)N)C(=O)O	.	.	-1.4	.	.
COc1cc(C(=O)NC2CCCc3c2cnn3-c2ccccc2F)cc(OC)c1OC (centres undefined)	-0.6	2.5	-3.5	.	0.1
C/C(=N\Nc1ccc(Cl)cc1)c1ccncc1	-0.6	68.1*	2.3	.	0.0
CN(C)S(=O)(=O)c1cccc(NC(=O)/C=C/c2ccccc2[N+](=O)[O-])c1	-0.7	21.9	0.3	6.0	-0.1
SMILES	Tb MetRS inh	AHR act	SMARCA2 act	H9c2 TAG inh	Efflux pump mplx
COC(=O)[C@]12C[C@H](CC(=O)NCC3CCCCC3)C(=O)N(Cc3cccc4ccccc34)C1=C[C@H](C(C)(C)C)O[C@@H]2C	.	.	-3.2	.	.
CCN(CC)S(=O)(=O)c1ccc2nc(NC(=O)c3cccs3)sc2c1	-0.1	71.6*	0.7	1.1	0.5
CCCCCCCCn1c2c(c(=N)c3ccccc31)CCC2	4.0	.	-13.2	.	.
Cc1cc(C)c2nc(/N=C(\N)NC(=O)c3ccccc3)nc(C)c2c1	-0.6	24.9	4.9	9.6	-0.1
O=C1Nc2ccc(Br)cc2/C1=C/C(=O)c1ccc2c(c1)OCO2	0.3	69.9*	-0.7	0.5	0.0
O=C1Cc2ccccc2C(=O)N1	22.4*	.	-1.7	.	.
CSc1nc2[nH]c3c(c2c2ncnn12)CCCC3	-1.6	47.2*	1.1	-1.4	-0.1
CCc1nc(Nc2ccc3c(c2)OCCO3)c2oc3ccccc3c2n1	-1.2	63.2*	-4.3	.	0.0
COc1ccc(Br)cc1/C=N/N1C(=O)CSC1=S	0.1	48.8*	-2.3	.	-0.1
